LMPTP inh = blocks human LMPTP phosphatase; hit rate 0.22% among 360,000; recombinant LMPTP-A, OMFP fluorogenic substrate, fluorescence intensity; inhibition, % at 20 µM;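 active means compounds that cut the enzyme signal by at least half of the control window in the single-dose screen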;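 further: plate controls were DMSO wells with enzyme plus substrate for no effect and substrate without enzyme for full effect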
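Assay system: LMPTP-A, protein tyrosine phosphatase of low molecular weight / Medium: pH 6.0 Bis-Tris buffer with DTT and Triton X-100 / Schedule: 50 min enzyme reaction at room temperature, protected from light / Measured by: endpoint fluorescence intensity from OMFP dephosphorylation / Read-out basis: % inhibition relative to no-enzyme and uninhibited control wells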
STEP inh = inhibitors of human striatal-enriched phosphatase STEP; P54829; recombinant STEP, OMFP fluorogenic substrate, fluorescence; inhibition, % at 20 µM; hit rate 0.25% among 360,000;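 active means inhibition at 20 µM, scaled per plate between control wells, above about 37%, limit read from the data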;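 further: 0% = DMSO with enzyme and substrate and 100% = substrate only without enzyme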
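medium = Bis-Tris buffer pH 6.0, 2.5 mM DTT, 0.005% Tween 20 | test system = STEP (striatal-enriched tyrosine phosphatase) enzyme, cell-free | measure = normalized % inhibition | compound dosing = 20 µM, 1% DMSO | also added = 25 µM OMFP | schedule = reaction 20 min, ambient temperature | measured by = fluorescence read at 480 nm ex / 540 nm em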
DNMT1 inh = inhibitors of human DNMT1; P26358; inhibition (reported as % activation of signal), % at 10 µM; hit rate 0.83% among 360,000; DNMT1 molecular beacon, Hinp1I cleavage, fluorescence; AID 588458; in the data active means inhibition above about 50%
SUMO1 PPI mod = modulators of human SUMO1-mediated protein-protein interactions; AID 602429; SUMO1 binding to a labelled peptide, TR-FRET, 1 h; hit rate 0.33% among 360,000; inhibition, % at 20 µM; in the data active means inhibition above about 37%
Scp-1 inhibitor = inhibitors of human Scp-1 phosphatase | Q9GZU7 | hit rate 0.88% among 340,000 | Recombinant Scp1, phosphopeptide, malachite green phosphate absorbance | inhibition, % at 20 µM | AID 493091;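 active means inhibition above about 50% at 20 µM, limit read from the data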;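 further: plate controls were DMSO wells with enzyme for no effect and wells lacking enzyme for full effect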
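Material: truncated SCP-1 phosphatase (76-261aa) / Buffer or medium: 50 mM Tris acetate pH 5.5, 0.005% Tween-20, 10 mM MgCl2 / Compound dosing: one concentration, 20 µM, with 1.0% DMSO / Incubation: 45 min room-temperature reaction, 5 min colour, 30 min stabiliser / Detection: colorimetric free-phosphate detection, absorbance 630 nm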
GRK2 inh = inhibitors of human GRK2 displacing RNA aptamer; AID 488847; hit rate 0.59% among 330,000; bead flow cytometry, FAM-aptamer displacement from GRK2; inhibition of aptamer binding, % at 10 µM;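 active means inhibition of aptamer binding above 40%, roughly 3 SD of noise, on plates passing a quality check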;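 further: median bead fluorescence of bound FAM aptamer so fluorescent compounds give negative values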
Target sequence (P25098 whole entry, looked up): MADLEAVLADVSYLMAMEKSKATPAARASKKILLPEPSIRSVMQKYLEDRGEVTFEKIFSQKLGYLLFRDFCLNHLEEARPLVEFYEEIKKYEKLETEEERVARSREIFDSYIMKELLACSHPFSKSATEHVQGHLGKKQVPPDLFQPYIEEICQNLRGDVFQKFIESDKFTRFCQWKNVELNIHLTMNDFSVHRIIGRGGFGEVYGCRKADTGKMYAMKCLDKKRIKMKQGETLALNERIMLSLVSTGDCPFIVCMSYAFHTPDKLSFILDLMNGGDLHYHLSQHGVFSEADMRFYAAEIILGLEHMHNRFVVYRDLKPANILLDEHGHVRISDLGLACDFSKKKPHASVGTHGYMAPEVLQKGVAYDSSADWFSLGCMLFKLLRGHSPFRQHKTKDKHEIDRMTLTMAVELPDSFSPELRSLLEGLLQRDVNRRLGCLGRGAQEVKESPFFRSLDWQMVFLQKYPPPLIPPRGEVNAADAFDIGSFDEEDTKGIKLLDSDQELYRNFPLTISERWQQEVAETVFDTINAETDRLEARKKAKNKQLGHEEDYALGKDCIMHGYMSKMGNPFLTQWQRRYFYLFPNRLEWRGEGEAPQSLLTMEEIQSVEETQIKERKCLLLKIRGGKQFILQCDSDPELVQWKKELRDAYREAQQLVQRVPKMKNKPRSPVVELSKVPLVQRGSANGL
Beacon interf DR = shows spectral interference in the DNMT1 beacon assay; IC50, µM; 200 tested, under 10 active; molecular beacon fluorescence, spectral interference counter-screen; shares compounds with DNMT1 inh; call rule not given here
DNMT1 inh conf = DNMT1 inhibition confirmation, single concentration | hit rate 8% among 2,300 | DNMT1 molecular beacon HinP1I cleavage, fluorescence | shares compounds with DNMT1 inh | AID 602385 | inhibition, % at 10 µM;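 active means average inhibition of at least 30% in the single-concentration confirmation test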
DNMT1 interf = beacon fluorescence artifact counter-screen; activation (fluorescence interference), % at 10 µM; AID 602387; shares compounds with DNMT1 inh; hit rate 1% among 2,300; DNMT1 molecular beacon spectral interference counterscreen, fluorescence 485/520;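 active means activation of at least 30% at 10 µM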;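 further: DNMT1 catalytic domain with a HinP1I cleavage step and a FAM/dabcyl DNA beacon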
The depositor's hits bear a star; nt = no result given. A selection: hits, their analogues and other compounds. The true share with any hit is near 2.1%.

SMILES	LMPTP inh	STEP inh	DNMT1 inh	SUMO1 PPI mod	Scp-1 inhibitor	GRK2 inh	DNMT1 inh conf	DNMT1 interf	others
COc1cc(OC)c2ccc(=O)oc2c1C(CCN1CCOCC1)c1ccc2c(c1)OCO2 (stereo not given)	-0.6	-1.2	60.9*	-4.7	1.3	0.0	3.6	2.1
Cn1c(=O)c(Nc2ccc(O)cc2)c2c3c(cccc31)C(=O)c1ccccc1-2	6.5	7.9	61.5*	-8.9	31.9	2.0	11.6	8.2
Cc1cccc(N2CC(C(=O)Nc3nnc(SCC(=O)Nc4nccs4)s3)CC2=O)c1 (stereo not given)	1.6	1.6	53.2*	2.4	2.4	2.0	-1.4	-0.3
O=C(CCc1nc2ccccc2c(=O)[nH]1)Nc1nnc(SCc2ccccc2)s1	4.3	1.3	66.5*	8.9	5.1	4.0	0.1	-6.2
Cc1ccc(S(=O)(=O)/C=C2\OCc3ccccc32)cc1	-0.4	nt	nt	2.3	nt	nt	nt	nt
CC(=O)Nc1ccc(NC(=O)C(C)OC(=O)c2ccc3c(c2)OCCO3)cc1 (stereo not given)	-1.8	-2.0	1.5	-0.2	-1.7	0.0	nt	nt
O=C(OCC(=O)N1N=C(c2ccc(Cl)cc2)CC1c1ccco1)c1cccnc1 (stereo not given)	9.6	-0.9	80.7*	8.9	16.8	0.0	2.6	2.8
OCCCCCCNc1ccc(CCO)cc1	-1.4	-0.4	1.6	7.5	nt	nt	nt	nt
COc1ccc(-c2nc3ccc(Cl)cn3c2CC(C)(C)C)cc1OC	2.5	1.7	1.1	-0.9	nt	nt	nt	nt
Cc1ccc(NC(=O)c2cccc(C(F)(F)F)c2)cc1NC(=O)c1[nH]cnc1C(N)=O	-0.8	0.2	7.3	-5.2	-5.2	0.0	nt	nt
Cc1ccc(NC(=O)CC2Oc3ccc(C)cc3NC2=O)c(C)c1 (stereo not given)	-1.1	-4.3	1.9	-3.4	-0.9	0.0	nt	nt
CCOC(=O)c1cc(-c2ccc(C)cc2)n(CC(=O)NCc2ccco2)c1C	-1.4	0.6	50.1*	0.3	-14.0	0.0	-1.1	2.5
Cc1nn(-c2cccc(Cl)c2)c(Cl)c1/C=N/NC(=O)c1cccs1	12.7	-5.0	72.5*	6.2	-2.1	0.0	4.7	-1.0
CCOC(=O)C1(C)CCN1C(=O)c1cccc(C(F)(F)F)c1 (stereo not given)	-0.3	-3.8	0.1	-0.7	nt	nt	nt	nt
Cc1cccc(C)c1NC(=O)COc1ccc2c(C)c(Cc3ccccc3)c(=O)oc2c1C	0.1	1.0	56.7*	1.0	-1.7	0.0	-0.1	-5.1
c1cc(-c2ccc(N3CCOCC3)cc2)n2ccnc2c1	2.2	-2.6	-3.6	-19.8	nt	nt	nt	nt
O=C1c2ccccc2C(=O)N1CCc1c(-c2[nH]c3ccccc3c2CCN2C(=O)c3ccccc3C2=O)[nH]c2ccccc12	-1.6	3.0	55.7*	3.1	-4.2	nt	2.7	0.7
CSCCC(NC(=O)COc1ccccc1)C(=O)N(C)Cc1c(F)cccc1Cl (stereo not given)	-0.8	-3.1	82.8*	0.4	nt	nt	2.9	4.0
CCOC(=O)c1c(C)[nH]c(C(=O)OCC(=O)Nc2cc(C)c(Cl)cc2OC)c1C	0.5	2.7	60.1*	-0.5	-5.0	2.0	0.6	-3.8
COc1ccc(NC(=O)C2(C)Cc3c(-c4ccc(N(C)C)cc4)ccnc3O2)cn1 (stereo not given)	-2.7	1.0	-7.8	3.9	nt	nt	nt	nt
CC1(C(=O)NS(=O)(=O)C2CC2)CCCN(C(=O)c2cccc(Cl)c2)C1 (stereo not given)	-2.0	-1.2	65.1*	1.1	nt	nt	2.0	0.6
O=C(O)c1ccccc1/C=N/NC(=O)c1cc(-c2ccco2)nc2ccccc12	32.9	5.2	90.7*	57.4*	77.2*	0.0	38.3*	-1.1	Beacon interf DR=>99
CC1=NN(c2nc(-c3ccc(C)cc3)cs2)C(=O)C1N=Nc1cccc(O)c1 (stereo not given)	2.8	2.0	-8.4	16.1	-4.5	1.0	nt	nt
COc1ccc(NC(=O)c2noc3c2CCC3)cc1	6.9	7.1	107.5*	11.8	82.8*	23.0	4.7	0.2
O=C(CSc1nnnn1-c1ccccc1)Nc1nsc(-c2ccc(Cl)cc2)n1	9.3	1.7	71.3*	6.4	0.3	0.0	-0.5	-4.1
SMILES	LMPTP inh	STEP inh	DNMT1 inh	SUMO1 PPI mod	Scp-1 inhibitor	GRK2 inh	DNMT1 inh conf	DNMT1 interf	others
O=Cc1ccc(-c2nc3ccccc3s2)o1	-0.1	-0.4	0.1	-20.2	-0.8	2.0	nt	nt
Cc1ccc(S(=O)(=O)N(C)c2ccc(C(=O)NCC(c3ccccc3)N3CCCC3)cc2)cc1 (stereo not given)	0.0	-0.6	-8.0	-5.5	nt	nt	nt	nt
CC(=O)NCCNc1nc2cc(-c3ccc(Cl)cc3C)sc2c(=O)n1C	2.4	-0.4	-0.2	-48.9	nt	nt	nt	nt
CCCCn1c(=NC(C)=O)c(C#N)cc2c(=O)n3cccc(C)c3nc21	8.5	8.8	63.6*	-3.8	10.5	0.0	0.3	1.8
C=CCn1c(SCc2nc3sc4c(c3c(=O)[nH]2)CCCC4)nc2ccccc2c1=O	0.2	-2.1	54.8*	-0.4	-10.3	3.0	0.4	-8.5
O=C(CCNC(=O)N1CC(=O)Nc2ccccc21)NCc1ccc(Cl)cc1	-1.2	1.5	-4.4	5.2	nt	nt	nt	nt
O=C(Nc1cccc(C(=O)N2CCOCC2)c1)C1CCCCC1	-3.0	nt	nt	-1.8	nt	nt	nt	nt
O=C(Nc1ccc(NC(=O)c2ccco2)cc1)c1ccco1	-0.4	-1.3	1.2	1.7	-6.1	2.0	nt	nt
Cc1nn(CCc2nc(-c3ccco3)cs2)c2[nH]c(=O)cc(C(F)(F)F)c12	2.1	7.5	60.6*	32.2	19.6	3.0	0.2	-1.8
O=C(Cc1ccc(F)cc1)N/N=C/c1ccccn1	-1.7	1.5	65.7*	0.0	-4.0	3.0	0.8	-0.9
COc1cccc(=O)c2c(C)n(CC(=O)c3ccccc3)c(C)c12	18.2	3.9	63.3*	4.8	17.8	3.0	-0.1	0.5
Cc1ccc(-c2[nH]ncc2/C=N/n2c(COc3ccccc3C)nc3ccccc3c2=O)cc1	0.1	2.9	70.2*	1.8	-4.4	1.0	0.3	-2.0
Cc1[nH][nH]c(=O)c1N=Nc1ccc(S(N)(=O)=O)cc1	-6.6	-1.1	-6.6	-40.0	4.8	0.0	nt	nt
O=C(COC(=O)c1ccccc1Cl)NCc1ccco1	12.2	2.6	84.6*	6.0	39.8	5.0	9.6	4.5

High-throughput results as filed in PubChem.
